CHT PAM = CHT positive allosteric modulators, primary screen, cell-based, membrane potential dye, choline EC20 | High affinity choline transporter 1 (Homo sapiens), Q9GZV3 | CHT-expressing cells; hits give high values; LV-AA mutant CHT in HEK293 cells | B-score at 10 µM | 310,000 compounds, 0.49% hits | AID 488977, 2010;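 active = initial fluorescence not abnormally high and integrated response B-score, plate-corrected, over 3 SD above library mean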
Cl transport mod = KCC2 cotransporter modulators, thallium flux, primary screen, cell-based, HEK293 KCC2, FluoZin-2 fluorescence, MLSMR | B-score of Tl+ flux slope (higher = more flux/activation; lower = inhibition) at 10 µM | Solute carrier family 12 member 5 (Homo sapiens), Q9H2X9 | AID 1456, 2008 | KCC2 cells, thallium flux FluoZin-2 fluorescence | 190,000 compounds, 2.2% hits;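 active = thallium flux slope and its plate-corrected score both differing from the plate sample mean at a set confidence after two filtering rounds, in either direction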;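 also: slope of fluorescence scaled to starting intensity during 10 to 20 s after thallium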
Rad51 HR inh = human RAD51 strand exchange inhibitors, primary screen, biochemical, fluorescence; hRad51 DNA strand exchange, fluorescence dequenching; DNA repair protein RAD51 homolog 1 (Homo sapiens), Q06609; 200,000 compounds, 0.085% hits; inhibition, % at 10 µM;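 active = inhibition above 40% at the single screening dose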;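 also: 0% = DMSO control wells and 100% = blanks with heterologous ssDNA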
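System: hRad51 filaments on single-stranded DNA; reagent: Fluorescein- and BHQ1-tagged 47-mer duplex; compound dosing: one concentration, 10 µM final; timing: filaments 15 min 37 °C, then compound 30 min; measured by: fluorescein emission 520 nm, excitation 485 nm; benchmarks: per-plate controls and blanks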
CHT block = inhibitors of human choline transporter CHT; High affinity choline transporter 1 (Homo sapiens), Q9GZV3; CHT-expressing cells, membrane potential dye, choline response; hits give low values; B-score at 10 µM; 310,000 compounds, 0.86% hits;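 active = B-score over 3 SD under the library average, and starting fluorescence ratio not unusually high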;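 also: choline stimulus applied at its EC90 after an EC20 pre-addition; B-score computed on integrated fluorescence ratio after choline addition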
CHT activ conf = CHT activators, confirmation, cell-based, membrane potential dye, duplicate; shares compounds with CHT PAM; CHT-expressing cells, membrane potential dye fluorescence (FDSS); % of choline EC20–EC90 response window; HEK293 expressing CHT LV-AA mutant; choline added at its EC20; activation, % at 10 µM; 2,500 compounds, 91% hits; AID 504833, 2011;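 active = primary screen active, with duplicate mean activation above negative control mean plus 3 SD, cut at about 11% in these data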
HEK293 MP dye = membrane potential response in parental HEK293 cells, counter-screen for CHT activator project, cell-based, membrane potential dye; 2,500 compounds, 62% hits; AID 623908, 2012; ratio readout change at 10 µM, hits read low; membrane potential dye fluorescence (FDSS); measured after EC20 choline addition; shares compounds with CHT PAM;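 active = duplicate-averaged ratio beyond 3 SD from buffer wells, up or down, though filed actives are nearly all decreases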
Active calls of the source: *; i = inactive; . = no result given. An excerpt weighted towards active compounds, which were near 2.6% of everything screened.

SMILES	CHT PAM	Cl transport mod	Rad51 HR inh	CHT block	CHT activ conf	HEK293 MP dye
COc1ccc(C2=Nn3c(nnc3-c3ccccn3)SC2)cc1OC	i	-1.4	0	i	.	.
Cc1cc(Br)cc(C)c1OCCCCN(C)C	i	-0.58	2	i	.	.
Clc1ccc(-c2nc3ccncc3[nH]2)cc1	6.8*	-0.05	6	i	52*	-51*
CCOC(=O)c1ccc(NC(=O)NNC(=O)CCc2ccc(OC)cc2)cc1	i	.	.	i	.	.
COC1=C(Nc2ccccc2OC)C(=O)c2ccccc2C1=O	8.7*	-0.87	.	i	37*	-41*
CC(=O)NNC(=S)NC(=O)C(c1ccccc1)c1ccccc1	i	-1.4	6	i	.	.
Clc1ccc(OCCSCc2nc3ccccc3[nH]2)cc1	i	.	-16	i	.	.
Cc1ccc(C[n+]2cccc(-c3ccccc3)c2)c(C)c1	8.4*	0.34	19	i	59*	i
COc1ccc(C2=CSC3=NCCN23)cc1[N+](=O)[O-]	i	.	.	i	.	.
COc1ccc(-c2nn(-c3ccccc3)cc2/C=C/C(=O)O)cc1[N+](=O)[O-]	i	-1.5	15	i	.	.
O=C(CN1CCC(C(=O)c2ccc(F)cc2)CC1)Nc1ccccc1Cl	i	.	.	i	.	.
C[n+]1cccc(C2C(C#N)=C(N)Oc3c2ccc2ccccc32)c1 (stereo unspecified)	i	0.86	.	i	43*	-57*
CC(C)(C)C(=O)NC(=S)Nc1sc2c(c1C#N)CCCCC2	i	-0.023	1	i	.	.
O=C(CSc1nc2ccccc2n1CCc1ccccc1)NC1CC1	i	0.52	6	i	.	.
O=C1N=C(O)CN1/N=C/c1ccc(-c2ccc([N+](=O)[O-])cc2)o1	7.6*	.	-3	i	32*	-32*
COc1ccc(CC(=O)N2CCN(C(=O)c3ccco3)CC2)cc1	i	0.061	11	i	.	.
Cc1cc(NCCCO)n2nc(-c3cccs3)cc2n1	8.1*	-0.29	19	i	62*	-56*
Cc1ccc(C(=O)NCCc2nnc3ccc(SCC(=O)Nc4cc(C)on4)nn23)cc1	i	0.046	6	i	.	.
CCN(c1ccccc1)S(=O)(=O)c1ccc(C(=O)N(C)CCc2ccc(OC)c(OC)c2)cc1	i	.	.	i	.	.
CCN1CCN(c2nc(NCCO)c3ccccc3n2)CC1	8.9*	.	.	i	76*	-79*

Screens deposited in PubChem BioAssay by several laboratories.
